The target in experiment [1] is Estrogen receptor (Bos taurus) (UniProt Q9XSB5+P49884). As to the kind of experiment: Evaluated for relative binding affinity (RBA) for calf uterine estrogen receptor. The format is protein assay. In short, it runs like this:
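Calf uterine cytosol (105000g supernatant; final protein 3 mg/mL) in Tris-EDTA-azide buffer pH 7.5. Incubated with 5 nM [³H]estradiol and competitor (10⁻⁹–10⁻⁴ M) for 18 h at 4 °C. Free ligand removed with dextran-coated charcoal, bound counted by scintillation. Nonspecific binding measured with 5 μM estradiol. RBA = estradiol/competitor molar ratio at 50% displacement ×100.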

Experiment [2] has as its system MCF7. As to the kind of experiment: Reduction of cell number of hormone sensitive MCF-7 human breast cancer cells at 10e-5 M.
Experiment [3] relates to MCF7. As to the kind of experiment: Reduction of cell number of hormone sensitive MCF-7 human breast cancer cells at 10e-6 M.
Experiment [4] has as its system MCF7. In words: Inhibition of [3H]thymidine incorporation into hormone sensitive MCF-7 human breast cancer cells at 10e-5 M. The format is functional. Put shortly: (§1)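 MCF-7 cells kept two weeks in medium with 5% charcoal-treated calf serum, 37 °C, 5% CO₂. About 2×10⁴ cells per well; compound added next day in 0.1% ethanol, ethanol-only controls, medium changed on day 4. Cells counted on day 7 by Coulter counter; [³H]thymidine 1 μCi/well for 2 h. Mean of six dishes.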

Experiment [5] relates to MCF7. In words: Inhibition of [3H]thymidine incorporation into hormone sensitive MCF-7 human breast cancer cells at 10e-6 M. The format is functional. Put shortly:
as §1
In general terms: Dividing cells build labelled thymidine or BrdU into new DNA.

Experiment [6] is filed under the species Rattus norvegicus. As to the kind of experiment: Percentage progressive DMBA-induced mammary tumors in rats at 1 mg dose (experiment-1). It counts as functional. In short, it runs like this: (§2)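 Female Sprague–Dawley rats given a single 20 mg DMBA dose by gavage in 1 mL olive oil at 50 days old. Randomized once tumor area per animal exceeded 140 mm². Compound given sc in olive oil (1 mL/kg), dose per kg, once daily Monday–Thursday, double dose Friday. Tumor area from caliper measurement of two perpendicular axes, twice weekly. Significance by Wilcoxon–Mann–Whitney U test.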

The species named for experiment [7] is Rattus norvegicus. In words: Percentage progressive DMBA-induced mammary tumors in rats at 4 mg dose (experiment-1). It counts as functional. In short, it runs like this: as §2
The species entered for experiment [8] is Rattus norvegicus. As to the kind of experiment: Partial remission of DMBA-induced mammary tumors in rats at 4 mg dose. The format is functional. Put shortly: as §2
For experiment [9], the species on record is Rattus norvegicus. In words: Initial tumor number in DMBA-induced tumor bearing rats at 1 mg dose (experiment-1). It counts as functional. In short, it runs like this: as §2
Experiment [10] addresses T1, Estrogen receptor (Mus musculus) (UniProt O08537+P19785). In words: Uterotrophic activity in mice as uterus dry weight (mg)/body weight (g) *100 at 1 ug. The format is functional, tissue-based. Put shortly: (§3)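 Immature 19-day-old female NMRI mice, 10 per group. Compound in olive oil injected sc on 3 consecutive days, dose per animal; vehicle-only controls, estrone as reference. Killed 24 h after last injection. Uteri fixed in Bouin solution, dried at 100 °C for 24 h. Value = uterine dry weight (mg)/body weight (g) ×100, mean of 10 animals ± SD.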

For experiment [11], the species on record is Rattus norvegicus. As to the kind of experiment: Complete remission of DMBA-induced mammary tumors in rats at 4 mg dose. The format is functional. In short, it runs like this: as §2
The target in experiment [12] is T1, Estrogen receptor (Mus musculus). As to the kind of experiment: Uterotrophic activity in mice as uterus dry weight (mg)/body weight (g) *100 at 5 ug. The format is functional, tissue-based. In short, it runs like this:
as §3

For experiment [13], the species on record is Rattus norvegicus. As to the kind of experiment: Percentage static unchanged DMBA-induced mammary tumors in rats at 4 mg dose (experiment-1). It counts as functional. Put shortly:
as §2

The species named for experiment [14] is Rattus norvegicus. In words: Final tumor number in DMBA-induced tumor bearing rats at 1 mg dose (experiment-1). It counts as functional. In short, it runs like this:
as §2

The target in experiment [15] is T1, Estrogen receptor (Mus musculus). In words: Uterotrophic activity in mice as uterus dry weight (mg)/body weight (g) *100 at 0.2 ug. The format is functional, tissue-based. Put shortly: as §3
Experiment [16] is filed under the species Rattus norvegicus. In words: Percentage static unchanged DMBA-induced mammary tumors in rats at 1 mg dose (experiment-1). It counts as functional. In short, it runs like this:
as §2

Experiment [17] is filed under the species Rattus norvegicus. As to the kind of experiment: Initial tumor number in DMBA-induced tumor bearing rats at 4 mg dose (experiment-1). It counts as functional. In short, it runs like this: as §2
Experiment [18] is filed under the species Rattus norvegicus. As to the kind of experiment: Final tumor number in DMBA-induced tumor bearing rats at 4 mg dose (experiment-1). It counts as functional. In short, it runs like this: as §2
The species entered for experiment [19] is Rattus norvegicus. As to the kind of experiment: Complete remission of DMBA-induced mammary tumors in rats at 1 mg dose. It counts as functional. Put shortly: as §2
The target of experiment [20] is T1, Estrogen receptor (Mus musculus). As to the kind of experiment: Uterotrophic activity in mice as uterus dry weight (mg)/body weight (g) *100 at 125 ug. The format is functional, tissue-based. In short, it runs like this: as §3
Experiment [21] shares this target. As to the kind of experiment: Uterotrophic activity in mice as uterus dry weight (mg)/body weight (g) *100 at 25 ug. It counts as functional, tissue-based. In short, it runs like this: as §3
The species named for experiment [22] is Rattus norvegicus. In words: Partial remission of DMBA-induced mammary tumors in rats at 1 mg dose. It counts as functional. In short, it runs like this: as §2
Experiment [23] is filed under the species Rattus norvegicus. In words: Change in DMBA-induced mammary tumor area in rats after 28 day therapy at 1 mg dose (experiment-1). The format is functional. Put shortly:
as §2

The species entered for experiment [24] is Rattus norvegicus. In words: Change in DMBA-induced mammary tumor area in rats after 28 day therapy at 4 mg dose (experiment-1). It counts as functional. In short, it runs like this: as §2
In experiment [25] the test system is MCF7. As to the kind of experiment: Percentage cell number change as treated/control in hormone sensitive MCF-7 cell proliferation assay at 10e-6 M or 10e-5 M. It counts as functional, Homo sapiens. Put shortly: as §1
Experiment [26] is filed under the species Rattus norvegicus. As to the kind of experiment: Final tumor number in DMBA-induced tumor bearing rats at 3 mg dose (experiment-1). The format is functional. Put shortly:
as §2

The subject of experiment [27] is MCF7. As to the kind of experiment: Percentage [3H]thymidine incorporation treated/control in hormone sensitive MCF-7 cell proliferation assay at 10e-5 M or 10e-6 M. The format is functional, Homo sapiens. In short, it runs like this:
as §1

The species entered for experiment [28] is Rattus norvegicus. In words: Percentage progressive DMBA-induced mammary tumors in rats at 3 mg dose (experiment-1). It counts as functional. Put shortly: as §2
For experiment [29], the species on record is Rattus norvegicus. In words: Percentage static unchanged DMBA-induced mammary tumors in rats at 3 mg dose (experiment-1). The format is functional. In short, it runs like this:
as §2

Experiment [30] is filed under the species Rattus norvegicus. As to the kind of experiment: (§4) Change in DMBA-induced mammary tumor area in rats after 28 day therapy at 3 mg dose (experiment-1). It counts as functional. Put shortly:
as §2

For experiment [31], the species on record is Rattus norvegicus. In words: Initial tumor number in DMBA-induced tumor bearing rats at 3 mg dose (experiment-1). It counts as functional. In short, it runs like this:
as §2

The species entered for experiment [32] is Rattus norvegicus. In words: Partial remission of DMBA-induced mammary tumors in rats at 3 mg dose. The format is functional. In short, it runs like this: as §2
Experiment [33] is filed under the species Rattus norvegicus. As to the kind of experiment: Complete remission of DMBA-induced mammary tumors in rats at 3 mg dose. It counts as functional. Put shortly: as §2
The species named for experiment [34] is Rattus norvegicus. Described as §4. It counts as functional. In short, it runs like this: as §2
The source holds these as a separate data set.

The species entered for experiment [35] is Rattus norvegicus. In words: Initial tumor number in DMBA-induced tumor bearing rats at 4 mg dose (experiment-2). The format is functional. In short, it runs like this: as §2
The species entered for experiment [36] is Rattus norvegicus. As to the kind of experiment: Final tumor number in DMBA-induced tumor bearing rats at 4 mg dose (experiment-2). It counts as functional. In short, it runs like this:
as §2

Experiment [37] is filed under the species Rattus norvegicus. As to the kind of experiment: Change in DMBA-induced tumor area in rats after 28 day therapy at 1 mg dose (experiment-1). It counts as functional. In short, it runs like this: as §2
For experiment [38], the species on record is Rattus norvegicus. As to the kind of experiment: (§5) Change in DMBA-induced mammary tumor area in rats after 28 day therapy at 4 mg dose (experiment-2). It counts as functional. In short, it runs like this:
as §2

The species entered for experiment [39] is Rattus norvegicus. Described as §5. It counts as functional. In short, it runs like this: as §2
The source holds these as a separate data set.

The structures appear in SMILES notation. Values joined by “and” are separate entries in the source; they are usually repeats but may differ in a detail not shown here. Equal values may be shown once. Bounds are passed on as bounds.

Broadly, the T/C is the ratio of treated to control.

T1 sequence (O08537 whole entry, looked up): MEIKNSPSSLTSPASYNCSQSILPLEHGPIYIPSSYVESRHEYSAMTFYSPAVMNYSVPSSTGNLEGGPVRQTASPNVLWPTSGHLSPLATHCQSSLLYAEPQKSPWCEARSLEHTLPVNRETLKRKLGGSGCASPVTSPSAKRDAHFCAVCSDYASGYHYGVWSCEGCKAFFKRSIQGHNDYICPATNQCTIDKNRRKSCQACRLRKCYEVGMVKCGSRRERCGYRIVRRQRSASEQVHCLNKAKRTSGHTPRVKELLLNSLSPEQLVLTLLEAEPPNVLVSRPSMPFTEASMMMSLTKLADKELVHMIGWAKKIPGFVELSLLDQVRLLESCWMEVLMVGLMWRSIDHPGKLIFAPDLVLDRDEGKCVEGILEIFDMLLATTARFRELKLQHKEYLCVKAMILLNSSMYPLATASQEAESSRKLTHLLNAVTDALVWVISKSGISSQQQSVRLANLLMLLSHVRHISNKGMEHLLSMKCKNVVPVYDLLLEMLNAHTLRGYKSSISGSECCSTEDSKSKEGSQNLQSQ
T1 sequence (P19785 whole entry, looked up): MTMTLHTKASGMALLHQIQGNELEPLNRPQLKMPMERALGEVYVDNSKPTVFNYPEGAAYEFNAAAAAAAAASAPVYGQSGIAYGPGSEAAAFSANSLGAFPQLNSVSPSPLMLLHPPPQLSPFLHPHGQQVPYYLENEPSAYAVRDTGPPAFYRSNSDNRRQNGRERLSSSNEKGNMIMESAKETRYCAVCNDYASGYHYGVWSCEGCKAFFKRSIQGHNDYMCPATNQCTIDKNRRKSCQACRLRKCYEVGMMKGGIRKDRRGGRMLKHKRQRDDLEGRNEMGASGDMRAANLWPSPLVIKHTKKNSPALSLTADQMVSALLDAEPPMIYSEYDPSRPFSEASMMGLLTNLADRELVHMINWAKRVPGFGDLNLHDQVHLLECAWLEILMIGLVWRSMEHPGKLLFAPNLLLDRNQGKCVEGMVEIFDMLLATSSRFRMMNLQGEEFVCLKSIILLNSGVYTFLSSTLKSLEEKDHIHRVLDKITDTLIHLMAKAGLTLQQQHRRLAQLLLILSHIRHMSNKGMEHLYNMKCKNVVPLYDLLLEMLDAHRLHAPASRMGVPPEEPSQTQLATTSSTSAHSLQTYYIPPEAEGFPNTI

`CCn1c2cc(O)ccc2c2ccc3ccccc3c21`: the relative binding affinity (RBA) in experiment [1] is 0.01.

With `CCCn1c2c(c3ccc(O)cc31)CCc1cc(O)ccc1-2`, in experiment [1], the relative binding affinity (RBA) stood at 38.

As for `CCn1c2ccc(O)cc2c2ccc3cc(O)ccc3c21`, the cell number was determined as 5200 in [2] and 24100 in experiment [3]. Moreover, the Activity in experiment [4] is 1040; in experiment [5] it was 26460. Besides, the relative binding affinity (RBA) in experiment [1] was determined as 6.5.

Turning to `CCn1c2c(c3cc(OC(C)=O)ccc31)CCc1cc(OC(C)=O)ccc1-2`, the Effect in [6] came out at 49%; in experiment [7], 61%; in experiment [8] it was 6%; in experiment [10], 19.6; in [11] it was 10%; in [12], 18.4. Further, the Effect was 23% in [13]; 15.3 in [15]; 35% in experiment [16]; 9% in [19]; 25.4 in experiment [20]; 23.6 in experiment [21]. The Effect in [22] worked out at 7%. In addition, the No. of tumors came to 22 in [9] and 24 in experiment [17]. Further, the “No. of new tumors” value was 21 in experiment [14] and 24 in [18]. Besides, the “Change in tumor area” value is on record as 179% in experiment [23] and 230% in experiment [24].

Turning to `CC/C(=C(\c1ccccc1)c1ccc(OCCN(C)C)cc1)c1ccccc1` [TAMOXIFEN], the T/C in experiment [25] is 2% and 12%; in experiment [27], 0% and 6%. Moreover, the “No. of new tumors” value in experiment [26] was 24. Besides, the Effect in experiment [28] was 44%; in experiment [29] it was 27%; in experiment [32], 7%; in experiment [33] it was 22%. In addition, the “Change in tumor area” value in experiment [30] is 136%; in experiment [34], -57%. The cell number turned out to be 2000 in [2] and 4800 in experiment [3]. Moreover, in experiment [31], the No. of tumors came out at 31. Besides, the results for the Activity in experiment [4] and in experiment [5] were 80 and 1850, respectively.

In [1], `CCn1c2cc(O)ccc2c2ccc3cc(O)ccc3c21` yielded a relative binding affinity (RBA) of 20.

`CCn1c2c(c3ccc(O)cc31)CCc1cc(O)ccc1-2`: in experiment [1], the relative binding affinity (RBA) came out at 30.

Compound `CCn1c2ccc(O)cc2c2ccc3c(O)cccc3c21` displayed a relative binding affinity (RBA) in [1] of 0.1.

As to `CCn1c2c(c3ccc(O)cc31)CCc1c(O)cccc1-2`, the relative binding affinity (RBA) in [1] was found to be 1.3.

Compound `CCn1c2c(c3cc(O)ccc31)CCc1ccc(O)cc1-2` came in with a relative binding affinity (RBA) in experiment [1] of 0.7.

As for `CCn1c2ccc(O)cc2c2ccc3ccc(O)cc3c21`, the relative binding affinity (RBA) in experiment [1] was 0.08.

`CCn1c2cc(O)ccc2c2ccc3c(O)cccc3c21` displayed a relative binding affinity (RBA) in experiment [1] of 0.65.

In experiment [1], `CCn1c2c(c3ccc(O)cc31)CCc1ccc(O)cc1-2` returned a relative binding affinity (RBA) of 9.7.

Compound `CCn1c2ccc(O)cc2c2ccc3ccccc3c21` returned a relative binding affinity (RBA) in experiment [1] of less than 0.01.

For the compound `CCn1c2ccc(OC(C)=O)cc2c2ccc3cc(OC(C)=O)ccc3c21`, the Effect in experiment [6] is 70%; in experiment [7] it was 59%; in experiment [8], 10%; in experiment [10] it was 13.7; in experiment [11], 6%; in experiment [12], 14.4. In addition, the Effect in experiment [13] came out at 25%; in [15], 12; in [16], 19%; in experiment [19], 3%; in [20] it was 18.1; in [21], 15.1. Moreover, the Effect in [22] was 8%. The No. of tumors in [9] is 22; in experiment [35] it was 23. Besides, the “No. of new tumors” value in experiment [36] was found to be 45; in experiment [14], 41. This compound also came in with a Median in experiment [37] of 493%. Further, the Range in [37] was -29%. Also, the “Change of tumor area” value worked out at 561% in [38] and 111% in experiment [39].

These data come from ChEMBL document CHEMBL1123415, “Benzo[a]carbazole derivatives. Synthesis, estrogen receptor binding affinities, and mammary tumor inhibiting activity” (1986).
